# TPT1 inhibitor: C. albicans TPT1 enzyme inhibition; inhibition, % at 5 µM; recombinant caTPT1, FP RNA substrate dephosphorylation; hit rate 0.81% among 300,000;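 active = inhibition above the mean of all tested compounds plus 3 SD, set per screening campaign, cut at about 24% in these data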;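 note: plate controls were DMSO alone for no effect and ferristatin control at 100 nM for full effect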
# Rpn11 inh: inhibitors of human proteasome Rpn11; hit rate 0.59% among 360,000; AID 588493; inhibition, % at 20 µM; human 26S proteasome, Ub4-pepOG fluorescence polarization; 20S core pre-blocked with epoxomicin; O00487;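 active = inhibition at 20 µM, scaled to each plate's controls, above about 33%, limit read from the data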
# Target sequence (O00487 whole entry, looked up): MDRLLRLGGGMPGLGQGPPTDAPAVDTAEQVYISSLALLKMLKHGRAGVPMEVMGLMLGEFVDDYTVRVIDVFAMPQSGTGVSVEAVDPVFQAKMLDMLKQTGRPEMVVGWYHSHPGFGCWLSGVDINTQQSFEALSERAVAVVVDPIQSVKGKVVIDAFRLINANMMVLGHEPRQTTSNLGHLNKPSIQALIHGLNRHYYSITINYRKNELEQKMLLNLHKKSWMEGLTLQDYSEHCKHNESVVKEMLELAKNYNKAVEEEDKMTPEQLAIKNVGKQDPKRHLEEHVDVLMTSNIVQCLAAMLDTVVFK
# aDG glyco up: increases alpha dystroglycan glycosylation. Pro5-aDG cells, alpha-DG glycosylation AlphaScreen (IIH6); 0% Pro5, 100% B10-LARGE cell signal. activation, % at 10 µM. hit rate 0.22% among 360,000;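 active = activation of at least 8% versus controls, or a plate z-score of at least 8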;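 note: Pro5 are CHO cells carrying HIG-tagged alpha-DG that lacks glycosylation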
# XiGFP reactiv: X-chromosome reactivation activator; XiGFP mouse fibroblasts, % GFP-positive cells imaging, 3 d; cells co-treated with 5-aza-dC sensitizer; scaled so ellipticine positive control = 100%; activation, % at 7.58 µM; hit rate 0.055% among 360,000;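 active = mean normalized replicate activation at least 10% and every replicate at or above 10%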;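 note: 0% = median of on-plate neutral control wells and 100% = ellipticine 6 µM median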
#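 Material: SV40-immortalized XiGFP fibroblast cells, line 68-5-11 | Buffer or medium: DMEM containing 5-aza-dC | Dosing: One concentration, pinned | Times: 3 d treatment, 15 min room-temperature fixation | Controls: Ellipticine 6 µM positive control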
# CSN inh: CSN deneddylation inhibition; Purified CSN, SCF-Nedd8-OG deneddylation, fluorescence polarization; hit rate 0.38% among 360,000; inhibition, % at 12.5 µM; Q92905;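 active = pattern-corrected inhibition above about 35%, with an unprinted fluorescence ratio check between 0.5 and 1.5, limit read from the data, passing the limit was not always enough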;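 note: 0% = enzyme with substrate and 100% = substrate without enzyme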
# Target sequence (Q92905 whole entry, looked up, one chain of several): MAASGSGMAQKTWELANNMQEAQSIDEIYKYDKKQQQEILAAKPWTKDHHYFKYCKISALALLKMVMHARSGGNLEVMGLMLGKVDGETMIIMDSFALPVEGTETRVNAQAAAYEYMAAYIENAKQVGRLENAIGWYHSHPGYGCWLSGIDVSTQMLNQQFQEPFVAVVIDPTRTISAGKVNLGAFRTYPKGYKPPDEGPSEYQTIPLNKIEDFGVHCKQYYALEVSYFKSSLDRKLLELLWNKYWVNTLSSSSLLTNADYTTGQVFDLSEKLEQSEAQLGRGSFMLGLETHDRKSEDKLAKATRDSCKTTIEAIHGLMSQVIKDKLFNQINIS
#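 test system = HEK293T-derived human Csn5 enzyme | amount = 0.24 nM Csn5 enzyme, final concentration | medium = Tris/NaCl/DTT buffer, pH 7.5 | schedule = 90 min reaction at room temperature | signal = FP | evaluation = inhibition of Csn5 cleavage, % | compound dosing = single dose of 12.5 µM compound with 0.25% DMSO | probe or stimulus = 10 nM SCFSkp2-Nedd8OG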
# HNF4A DNA FP: change in binding of human HNF4 alpha to DNA; HNF4a-FITC DNA binding, fluorescence polarization, 1 h; activity change, % at 10 µM; P41235; hit rate 0.3% among 360,000; AID 1224865; in the data active = activity change above about 30%, passing the limit was not always enough
# Starred values were filed as active, the others as inactive; i = inactive; nt = no result given; + = active, no number. Shown are actives, neighbours in structure and some others; about 1.3% of the full set was active somewhere.
SMILES,TPT1 inhibitor,Rpn11 inh,aDG glyco up,XiGFP reactiv,CSN inh,HNF4A DNA FP
CC(C)(C)C(=O)/C=c1\s/c(=C\c2ccc(-c3ccc([N+](=O)[O-])cc3)o2)c(=O)n1CC(=O)NC(N)=O,104.4*,nt,-0.8,109.9*,-103.6,96.1
COCC(=O)N1CC2(C1)CN(Cc1cccc(OC)c1)[C@H](CO)c1[nH]c3cc(OC)ccc3c12,nt,nt,nt,0.2,nt,nt
O=C1CSC(=S)N1N=Cc1c(O)ccc2ccccc12,nt,nt,0.1,-0.2,27.6,93.1*
CCOC(=O)c1ccc(NC(=O)Nc2ccc3c4c(cccc24)C(=O)N3CC)cc1,4.5,nt,0.3,nt,25.1,67.6*
CCC1=NN2C(=N)/C(=C\c3cccn3-c3ccc(C)c(C)c3)C(=O)N=C2S1,0.0,18.1,-0.1,0.0,10.5,4.8
COc1cc(/C=C2\SC(=S)N(CCCCC(=O)O)C2=O)ccc1OS(=O)(=O)c1ccc(C)cc1,-1.4,1.2,6.9*,-0.1,17.8,1.7
CCC1=NN2C(=N)/C(=C/c3ccc(OS(=O)(=O)c4ccccc4)cc3)C(=O)N=C2S1,12.5,27.9,0.0,nt,6.2,33.1*
CN1CCN(C(=O)[C@H]2[C@H](CO)[C@H]3Cn4c(ccc(-c5cccnc5)c4=O)[C@H]3N2CC2CC2)CC1,nt,nt,nt,0.0,nt,nt
O=C(c1cnc(Cc2c[nH]c3ccccc23)c(I)c1)N1CCN(Cc2ccccc2)CC1,nt,-0.2,-0.3,0.0,42.2*,1.1
Cc1ccc(NC(=O)C2CCCN2C(=O)Oc2ccccc2)cc1 (stereo unspecified),0.5,-5.8,0.1,nt,-0.9,-1.1
Cc1nc([N+](=O)[O-])cn1CC(=O)c1ccc(F)cc1,-3.7,5.7,0.1,nt,-5.7,76.8*
Cc1sc2c(c1C)C(=O)/C(=C\Nc1ccncc1)S(=O)(=O)N2C,-1.7,4.9,-0.1,0.0,35.0*,6.5
CCN(CC)S(=O)(=O)c1ccc(C)c(NC(=S)N2CCN(c3ccccn3)CC2)c1,1.4,11.0,0.2,0.1,-4.0,0.0
CN(C)c1ccc(/C=C(\C#N)C(=O)NCc2ccco2)cc1,42.5*,nt,nt,nt,nt,nt
C[C@@H]1CN([C@H](C)CO)C(=O)CCCn2cc(nn2)CO[C@H]1CN(C)Cc1cccc(C(F)(F)F)c1,nt,nt,nt,-0.2,nt,nt
Cc1cccc(-c2oc3ccc(-c4ccc5c(c4)OCO5)cc3c2/C=C/c2ccc(N)cc2)c1,0.1,11.3,8.1*,nt,0.3,2.8
CC(=O)N1CCN(c2ccc(S(=O)(=O)NCCN(C(C)C)C(C)C)cc2[N+](=O)[O-])CC1,1.4,2.2,-0.2,0.0,3.6,-1.0
COCCn1c(SCc2cccc([N+](=O)[O-])c2)nc2ccccc2c1=O,-4.2,-2.5,0.0,0.1,-5.3,-4.3
c1ccc(CN2CCN(C3=Nc4cccc5cccc3c45)CC2)cc1,nt,4.1,0.0,nt,-3.0,1.6
Cc1ccc2c(c1C)NC(C(=O)O)C1CC=CC21 (stereo unspecified),26.0*,33.8,0.0,nt,28.2,-51.9
COc1cc(C(=O)NCCSc2ccc(Br)cc2)cc(OC)c1OC,-0.2,-7.9,-0.2,0.0,69.9*,0.8
COc1cc(C(C)=O)ccc1OCC(=O)N1CCc2ccccc2C1,1.9,-1.5,-0.1,0.5,92.3*,1.1
COc1cccc(NC(=O)CCC(=O)NCc2ccco2)c1,-3.8,3.7,2.2,nt,69.9*,-1.6
CCC(C)c1nc2ccsc2c(N2CCOC2=O)c1-c1ccccc1 (stereo unspecified),-3.7,0.2,0.3,18.8*,4.3,-2.5
CN1CCN(CC(=O)n2c3c(c4ccccc42)CCCC3)CC1,2.0,-0.5,0.0,nt,39.3*,6.2
SMILES,TPT1 inhibitor,Rpn11 inh,aDG glyco up,XiGFP reactiv,CSN inh,HNF4A DNA FP
O=C(C[C@H]1CC[C@@H](NS(=O)(=O)c2ccccc2)[C@H](CO)O1)N1CCN(c2ccccc2)CC1,nt,nt,nt,-0.4,nt,nt
CCCNC(=O)Nc1ccc2c(c1)C(=O)N(C)C[C@@H](OC)[C@H](C)CN(CCC(F)(F)F)[C@@H](C)CO2,nt,nt,nt,0.0,nt,nt
O=C(C[C@H]1CC[C@H]2[C@@H](COC[C@@H](O)CN2C(=O)c2ccccc2)O1)Nc1nccs1,nt,nt,nt,0.3,nt,nt
CNC[C@@H]1Oc2c(NC(C)=O)cccc2C(=O)N(C)C[C@H]1C,nt,nt,nt,0.0,nt,nt
O=C(O)CSc1cc(NS(=O)(=O)c2cccc([N+](=O)[O-])c2)c2ccccc2c1O,nt,-2.9,2.6*,1.2,29.8,-4.1
O=C(COC(=O)c1n[nH]c2ccccc12)NC(=O)NCc1ccco1,1.0,2.8,0.1,nt,-2.9,0.2
Oc1ccc(Cl)cc1C=Nc1ccc2c3c(cccc13)CC2,1.3,nt,-0.3,30.4*,18.4,30.7
COc1ccc(NC(=O)N(C)C[C@@H]2OCCCC[C@H](C)Oc3ccc(NC(=O)C4CCCCC4)cc3C(=O)N([C@H](C)CO)C[C@H]2C)cc1,nt,nt,nt,-0.1,nt,nt
O=C(/C=C/Nc1ccc(S(=O)(=O)Nc2ncccn2)cc1)c1ccc(Cl)c(Cl)c1,3.9,53.6*,-0.2,0.0,11.5,5.1
O=S(=O)(c1ccc(F)cc1)N1CCCCN2[C@H](C1)[C@@H](c1ccc(-c3cncnc3)cc1)[C@@H]2CO,nt,nt,nt,0.0,nt,nt
CCOC(=O)Cn1c(-c2ccc(OC)cc2)c(-c2ccc(OC)cc2)nnc1=O,1.9,2.6,0.0,0.0,-4.6,32.7*
O=S(=O)(Cc1noc(-c2ccc(Cl)cc2)n1)Cc1ccco1,1.1,17.2,0.2,-0.1,38.0*,13.8
C[C@@H]1CN(C)C(=O)c2cc([N+](=O)[O-])ccc2O[C@H]1CN(C)C(=O)OC(C)(C)C,nt,nt,nt,0.2,nt,nt
CN1CCN(CCNC(=O)c2ccc3nc(-c4ccc(F)cc4)c(-c4ccc(F)cc4)nc3c2)CC1,-4.8,-2.1,8.0*,0.0,1.8,5.2
C[C@H]1CN([C@@H](C)CO)C(=O)c2cc(NC(=O)Cc3cn(C)c4ccccc34)ccc2O[C@H]1CN(C)C(=O)Nc1cccc2ccccc12,nt,nt,nt,0.1,nt,nt
O=C(O)c1cccc(N2C(=O)c3ccc(C(=O)c4cccc([N+](=O)[O-])c4)cc3C2=O)c1,1.0,1.1,-0.1,-0.7,-0.7,-7.8
O=C(CCN1CCCCC1)N[C@H]1CC[C@@H](CCn2cc(-c3ccc(F)cc3)nn2)O[C@@H]1CO,nt,nt,nt,-0.3,nt,nt
O=C(O)CCN1C(=O)/C(=C\c2ccc(-c3nc4ccccc4s3)o2)SC1=S,40.7*,+,-0.7,nt,i,45.4*
Nc1c(N(CCC2=CCCCC2)C(=O)c2ccc([N+](=O)[O-])o2)c(=O)[nH]c(=O)n1Cc1ccccc1,8.8,38.9*,0.7,0.1,2.4,7.7
CCOC(=O)c1ccc(NC(=O)COc2ccc(CNCCO)cc2OCC)cc1,-4.1,2.5,1.2,0.2,5.8,1.0
CCN(CC)C(=O)C1=C(C)N(Cc2ccc(C(C)(C)C)cc2)C(=O)C(CC(=O)NC(c2ccccc2)c2ccccc2)C1 (stereo unspecified),nt,3.0,0.4,0.7,+,5.1

# Screening results: PubChem, several laboratories
